One data set relates to P. falciparum 3D7. In words: Blood-stage phenotype and development by microscopy. The class given is cell-based. As to conditions: 10xEC50, 48 h. In short, it runs like this:
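Giemsa-stained smears were scored by microscopy, at least 200 cells per condition, for stage arrest and morphology. Standard antimalarials served as controls.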

In data set [1] the test system is P. cynomolgi liver-stage parasites. Kind of data set: P. cynomolgi liver-stage model. The class given is cell-based.
In data set [2] the test system is P. falciparum stage V oocyst. In words: Oocyst formation in mosquitoes.
Data set [3] in a line: Protein binding in assay media. In kind it is in vitro ADME. As to conditions: 0.5% Albumax II in RPMI-1640.
Data set [4] can be described thus: Plasma protein binding, dog. The class given is in vitro ADME.
Data set [5] is described as follows: Plasma protein binding, rat. The class given is in vitro ADME.
A further data set concerns the target CYP2C19 (Homo sapiens, UniProt P33261). In words: Metabolism by individual human CYP enzymes. In kind it is in vitro ADME. As to conditions: CYP2C19 Supersomes.
The target in data set [6] is panel of 106 human receptors and ion channels. In words: Cerep panel of 106 human receptors and ion channels. In kind it is binding.
The test system of another data set is CYP enzymes. In words: CYP induction in human hepatocytes. The class given is in vitro ADME.
Data set [7] deals with human ether-a-go-go related gene (hERG) K+ channel (Homo sapiens, UniProt Q12809). Kind of data set: hERG patch clamp assay. The class given is cell-based.
Chain of human ether-a-go-go related gene (hERG) K+ channel (Q12809 whole entry): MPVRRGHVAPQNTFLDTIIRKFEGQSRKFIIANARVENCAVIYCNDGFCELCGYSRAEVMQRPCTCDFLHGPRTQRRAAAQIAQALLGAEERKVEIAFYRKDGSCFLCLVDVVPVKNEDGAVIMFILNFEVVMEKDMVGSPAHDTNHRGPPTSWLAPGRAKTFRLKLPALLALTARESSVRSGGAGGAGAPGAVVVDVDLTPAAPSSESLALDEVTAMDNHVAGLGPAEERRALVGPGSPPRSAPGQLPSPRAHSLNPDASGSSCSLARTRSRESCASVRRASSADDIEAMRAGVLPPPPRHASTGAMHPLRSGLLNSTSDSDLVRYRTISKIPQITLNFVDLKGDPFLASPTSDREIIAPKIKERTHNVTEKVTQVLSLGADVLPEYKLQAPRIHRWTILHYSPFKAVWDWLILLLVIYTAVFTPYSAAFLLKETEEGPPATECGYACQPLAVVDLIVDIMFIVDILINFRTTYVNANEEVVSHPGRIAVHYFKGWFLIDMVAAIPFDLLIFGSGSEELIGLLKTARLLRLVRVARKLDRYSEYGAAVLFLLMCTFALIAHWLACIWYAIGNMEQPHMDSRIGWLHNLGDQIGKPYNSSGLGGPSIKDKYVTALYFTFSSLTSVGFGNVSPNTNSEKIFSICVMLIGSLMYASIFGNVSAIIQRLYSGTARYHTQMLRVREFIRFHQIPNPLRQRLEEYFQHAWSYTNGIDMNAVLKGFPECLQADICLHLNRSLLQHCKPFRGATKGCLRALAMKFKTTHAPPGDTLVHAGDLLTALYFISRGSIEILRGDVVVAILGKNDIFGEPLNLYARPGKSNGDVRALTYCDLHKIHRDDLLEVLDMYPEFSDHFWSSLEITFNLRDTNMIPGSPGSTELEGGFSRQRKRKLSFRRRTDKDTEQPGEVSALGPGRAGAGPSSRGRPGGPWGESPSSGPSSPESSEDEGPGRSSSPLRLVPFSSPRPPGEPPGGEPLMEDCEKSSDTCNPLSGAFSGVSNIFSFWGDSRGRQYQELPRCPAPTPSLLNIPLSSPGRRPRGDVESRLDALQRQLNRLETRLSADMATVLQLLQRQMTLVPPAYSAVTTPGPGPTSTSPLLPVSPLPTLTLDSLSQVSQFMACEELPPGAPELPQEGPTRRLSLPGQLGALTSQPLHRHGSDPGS
The nature of data set [8]: Cardiac safety by telemetry in conscious dogs. The class given is in vivo.

pIC50: −log10 of the molar value. ≈ marks a conversion by molar mass, not a printed value. Marks after values point to notes of the source that are not given here.

Chain of CYP2C19 (P33261 whole entry): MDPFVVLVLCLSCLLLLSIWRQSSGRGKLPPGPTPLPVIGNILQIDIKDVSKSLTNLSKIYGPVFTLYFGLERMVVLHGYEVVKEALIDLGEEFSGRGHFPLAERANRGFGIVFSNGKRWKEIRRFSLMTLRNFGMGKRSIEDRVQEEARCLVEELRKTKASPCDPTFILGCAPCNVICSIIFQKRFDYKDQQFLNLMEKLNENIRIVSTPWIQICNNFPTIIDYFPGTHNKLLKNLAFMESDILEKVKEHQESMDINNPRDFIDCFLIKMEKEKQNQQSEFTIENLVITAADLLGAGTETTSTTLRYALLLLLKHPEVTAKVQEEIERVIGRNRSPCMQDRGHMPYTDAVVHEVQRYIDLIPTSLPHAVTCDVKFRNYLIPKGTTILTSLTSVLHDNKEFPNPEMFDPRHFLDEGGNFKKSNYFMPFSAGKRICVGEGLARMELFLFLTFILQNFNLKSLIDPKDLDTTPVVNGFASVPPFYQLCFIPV

Regarding `Cc1cc(Nc2ccc(S(F)(F)(F)(F)F)cc2)n2nc(C(C)(F)F)nc2n1` [DSM265, 2-(1,1-difluoroethyl)-5-methyl-[N-[4-(pentafluorosulfanyl)phenyl]1,2,4]triazolo[1,5-a]pyrimidin-7-amine], the “blood-stage phenotype after treatment” value with P. falciparum 3D7 is on record as “arrested parasites in the young trophozoite-stage”. In [1], the “activity against small forms (non-dividing hypnozoite)” value is recorded as “poor activity”. Moreover, the EC50 in data set [1] (Plasmodium cynomolgi, read-out: EC50, liver-stage large form (multinucleated schizont)) came out at 0.13 µg/mL (≈ 0.313 µM). Also, the inhibition at 1 µg/mL in data set [2] (Plasmodium falciparum, read-out: inhibition of oocyst formation) was 38%. In addition, the “inhibition of oocyst formation at unbound concentration” value in data set [2] (at 0.001 μg/mL unbound (human plasma fraction unbound)) is reported as 38% at 0.001. Besides, in [3], the “Fraction unbound in assay media” value was 0.17 ^b. Further, the figures for the fraction unbound in data set [4] and in data set [5] were 0.006 and 0.023, respectively. In addition, on CYP2C19, the extent of metabolism turned out to be 0.039 μL/min/pmol CYP. Further, in [6], the “IC50 values for the full panel” value is greater than 4.2 µg/mL. In the data set on CYP enzymes, the CYP induction entry was “did not induce CYP enzymes”. Also, the pIC50 in data set [7] is 5.16 to 5.80. The concentration at 24 h in [8] (dog, plasma, oral, 300 mg/kg) stood at 1300 ng/mL. Also, in data set [8] (oral doses of 30 and 300 mg/kg), the ECGs result was “within normal limits”.

For orientation: EC50 means the concentration that produces a half-maximal response. The inhibition is the relative decrease from the control value, in per cent. Usually fraction unbound stands for the share of the substance not bound to proteins or other matrix. A lower fraction unbound goes with extensive binding. The pIC50 is the IC50 on a negative log10 scale, so that one unit is a factor of ten. Read a high pIC50 as a small IC50.

The values above are taken from paper PMC4539048 (Science translational medicine, 2015).
